Assay results: the array DNA melting data of Ke et al. (doi:10.1101/2024.01.08.574731)

Columns and labels:
[1] = melting temperature; fluorescence melt of hairpins on a sequencing array, two-state fit, raised by 9.35 °C to match UV melts; conditions: sodium 0.088 M
In short: (§1)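 Melting temperature and folding enthalpy were obtained by bootstrapped two-state fitting. Fits used Cy3 fluorescence of library hairpins with annealed Cy3 and quencher oligos on a sequenced MiSeq flow cell, imaged in 50 mM Na-HEPES pH 8.0, 25 mM NaCl in 2.5 °C steps up to 60 °C and normalised to pre-quench Cy3 and control constructs. Four replicates were combined by inverse-variance weighting, and fitted temperatures were raised by 9.35 °C to match UV melts.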

[2] = folding enthalpy; higher = less favourable; fluorescence melt of hairpins on a sequencing array, two-state fit; conditions: sodium 0.088 M
In short: as §1

Row | Sequence | Tm [1] | folding enthalpy [2]
1 | GCAACGCGAAAGCGCTGC (((.(((....))).))) | 57.8 °C | -37.9 kcal/mol
2 | GGGCTCGAAAGAGTTCCC ((((((....)))..))) | 43.5 °C | -21 kcal/mol
3 | GATCCTCCAAAGGATC ((((((....)))))) | 50.4 °C | -28.8 kcal/mol
4 | GATCCTACTGAGGATC ((((((....)))))) | 50.6 °C | -39.7 kcal/mol
5 | GCGAGGTTTCGC ((((....)))) | 49.4 °C | -16 kcal/mol
6 | GCATACGAAAGTATGTGC ((((((....)))..))) | 52.2 °C | -23 kcal/mol
7 | GATCTAGAACTAGATC ((((((....)))))) | 44.9 °C | -34.2 kcal/mol
8 | CGACCGGAAACGGTGTCG ((((((....)))..))) | 43 °C | -14.8 kcal/mol
9 | GATCGGCCAACCGATC ((((((....)))))) | 55.8 °C | -38.4 kcal/mol
10 | GTGGACGGAAACGTTCGC (.(.(((....))).).) | 45 °C | -26.6 kcal/mol
11 | GCGGTAGGAAACCACCGC (((((.(....).))))) | 57.3 °C | -36.8 kcal/mol
12 | GATCGCTGAGCGATC ((((((...)))))) | 69 °C | -31 kcal/mol
13 | GATGGGACGAAAGTCATC (((..(((....)))))) | 31.9 °C | -15.4 kcal/mol
14 | CACTAGAAATAGTG (((((....))))) | 37.2 °C | -16.9 kcal/mol
15 | GATCCACTGCTGGATC ((((((....)))))) | 50.4 °C | -41.4 kcal/mol
16 | GATCTAGTCATAGATC ((((((....)))))) | 50 °C | -38.4 kcal/mol
17 | GTCCACGAAAGTGCGGAC ((((((....)))..))) | 45 °C | -17.4 kcal/mol
18 | GGGTCACCGAAAGGTCCC (((..(((....)))))) | 38.9 °C | -17.1 kcal/mol
19 | GATCCACGGATGGATC ((((((....)))))) | 48.6 °C | -32.4 kcal/mol
20 | GATCGTCGCTACGATC ((((((....)))))) | 55 °C | -41.6 kcal/mol
21 | GCGGATGGCCGC ((((....)))) | 54.6 °C | -21 kcal/mol
22 | GCAGTCCGAAAGGAATGC (((.(((....))).))) | 62.1 °C | -38.1 kcal/mol
23 | GGTTGTCGAAAGACTACC (((.(((....))).))) | 52 °C | -46 kcal/mol
24 | GGAGATCGAAAGATATCC (((.(((....))).))) | 49.6 °C | -43.2 kcal/mol

Row | Sequence | Tm [1] | folding enthalpy [2]
25 | GCTAGTGGAAACGTTAGC ((((..(....)..)))) | 36.4 °C | -20.1 kcal/mol
26 | GCTCATGGAAACGTGAGC (((((.(....).))))) | 53.4 °C | -47.5 kcal/mol
27 | GTACCCGGAAACGGGCAC ((.((((....)))).)) | 50 °C | -18.7 kcal/mol
28 | GCGAAGCGAAAGCCTGGC ((.(.((....)).).)) | 34.1 °C | -5.56 kcal/mol
29 | GATCATATTAATGATC ((((((....)))))) | 47.9 °C | -34.1 kcal/mol
30 | GCCGGTGGAAACATCGGC ((((.((....)).)))) | 58.9 °C | -45.8 kcal/mol
31 | GCTTGGCGAAAGCCTAGC (((.(((....))).))) | 57.6 °C | -41.9 kcal/mol
32 | GAAGCCGAAAGGCACTTC ((((((....)))..))) | 42.4 °C | -12 kcal/mol
33 | GCTGTCGAAAGACCTAGC ((((((....)))..))) | 36.5 °C | -15.7 kcal/mol
34 | GCGGTCCCGAAAGGGCGC (((..(((....)))))) | 60.1 °C | -18.5 kcal/mol
35 | GTCGAGCGAAAGCTGAC (((.(((....)))))) | 57.7 °C | -20 kcal/mol
36 | CGGCCGGAAACGGGCCCG ((((((....)))..))) | 46.8 °C | -9.66 kcal/mol
37 | CGCGGACGAATCCGCG ((((((....)))))) | 68.5 °C | -33.2 kcal/mol
38 | GTTCGCGAAAGCGCCAAC ((((((....)))..))) | 25.6 °C | -8.24 kcal/mol
39 | GGACTGGGAAACCGGTTC (.((.((....)).)).) | 37.5 °C | -25.5 kcal/mol
40 | GCGAAGTATCGC ((((....)))) | 46.2 °C | -14.3 kcal/mol
41 | GATCCCCCGTGGGATC ((((((....)))))) | 60.5 °C | -36.7 kcal/mol
42 | GCGGAACGAAAGTTGCGC (((.(((....))).))) | 67.9 °C | -35.6 kcal/mol
43 | GTCGACGAAAGTCCGGAC ((((((....)))..))) | 37 °C | -18.1 kcal/mol
44 | GCCTCGTCGAAAGACGGC (((..(((....)))))) | 49.6 °C | -8.04 kcal/mol
45 | GATCTCGGATGAGATC ((((((....)))))) | 57 °C | -33.7 kcal/mol
46 | GATCTCGATGGAGATC ((((((....)))))) | 52.9 °C | -33.4 kcal/mol
47 | GAATGGGGAAACCTATTC ((((.((....)).)))) | 37.9 °C | -31.6 kcal/mol
48 | CAAACCGAAAGGCTTG (((.((....)).))) | 38.4 °C | -27 kcal/mol

Row | Sequence | Tm [1] | folding enthalpy [2]
49 | GGGAGGGGAAACCCTCTC (.(((((....))))).) | 52.2 °C | -20.2 kcal/mol
50 | GCTGCGCGAAAGCACTGC ((.(.((....)).).)) | 53.3 °C | -24.2 kcal/mol
51 | GTTTTCGGAAACGAAAGC (.(((((....))))).) | 44.4 °C | -25.9 kcal/mol
52 | GTTACAGAAATGTAAC ((((((....)))))) | 46.1 °C | -33.4 kcal/mol
53 | GCGGGCCTCCGC ((((....)))) | 64 °C | -22.5 kcal/mol
54 | GCAACCGAAAGGTATGC ((((((....))).))) | 50.3 °C | -26.4 kcal/mol
55 | GCTACGCGAAAGCGAGGC ((..(((....)))..)) | 53.3 °C | -15.1 kcal/mol
56 | GAAGTACGAAAGTAGTTC (((.(((....))).))) | 46.8 °C | -34.8 kcal/mol
57 | GATCCTCGATAGGATC ((((((....)))))) | 50.2 °C | -29.4 kcal/mol
58 | GAAAGCGAAAGCTTATTC ((((((....)))..))) | 32.7 °C | -10.9 kcal/mol
59 | GCACTGCGAAAGCCCTGC (((..((....))..))) | 28.8 °C | -12.5 kcal/mol
60 | GCGGTGCGAAAGCGCTGC ((.(.((....)).).)) | 66.9 °C | -21.6 kcal/mol
61 | CTTAGGAAACTAAG (((((....))))) | 33.4 °C | -11.4 kcal/mol
62 | GGTAAACCGAAAGGTACC (((..(((....)))))) | 40.1 °C | -20.2 kcal/mol
63 | GCGAAAGTTCGC ((((....)))) | 47.2 °C | -19.6 kcal/mol
64 | GATCTTCTTCAAGATC ((((((....)))))) | 43.5 °C | -27.7 kcal/mol
65 | CTCTCGAAAGAGAG (((((....))))) | 53.3 °C | -21.5 kcal/mol
66 | GCCACCGAAAGGTTGGC ((((((....))).))) | 60.5 °C | -33.9 kcal/mol
67 | GTTGCGGGAAACCGCGAC ((.((((....)))).)) | 60.7 °C | -31 kcal/mol
68 | CGTGTACGGAAACGTACG (((..(((....)))))) | 46 °C | -8.98 kcal/mol
69 | GATCAAGGTTTGATC ((((((...)))))) | 42.4 °C | -28.5 kcal/mol
70 | GATAGCGAAAGCTAATC ((((((....))).))) | 40.7 °C | -12.8 kcal/mol
